The whole screen tested about 190,000 compounds, of which fewer than 10 were called active. Not all results are given here. Unmarked numbers belong to inactive results.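 Rule for the calls: active = over 50% inhibition of intestinal alkaline phosphatase at 20 µM in the single-dose screen; inactive = the rest.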

For the assay, the system named is alkaline phosphatase, intestinal [Bos taurus]. Description: IAP enzyme activity blockers – biochemical, bovine IAP, CDP-star luminescence, selectivity assay for TNAP inhibitor project, primary screen (AID 1019). The following applies: purified bovine IAP, 30 min, at 20 µM, stronger effect = higher value. In outline:
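System: purified bovine intestinal alkaline phosphatase (IAP) enzyme; Input: IAP diluted 1/65,000,000 in the well; Measured by: CDP-star luminescence signal; Compound dosing: 20 µM single dose; Incubation: 30 min reaction at room temperature.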
In the case of `CCCC(=O)OCC(=O)Nc1cc(Cl)ccc1[N+](=O)[O-]`, the inhibition is 12.7%.
Regarding `O=C(COC(=O)CC1CC2CCC1C2)NC(=O)NC1CCCC1` (stereo not drawn), the inhibition is -11.4%.
The value for `COC(=O)c1ccc(NC(=S)Nc2cccc(C)n2)cc1` was 0.2%.
Regarding `COc1ccccc1NC(=O)c1cc(Cl)nnc1Cl`, the inhibition was -4%.
The same measure for `O=C(CCc1ccc(S(=O)(=O)N2CCOCC2)cc1)NN=C1CCCCCCC1`: 5%.
Consider `O=C(COC(=O)CCCNC(=O)c1ccc(Cl)cc1)Nc1cc(Cl)ccc1Cl`, for which the inhibition is 33.8%.
The value for `COc1cccc(/C=N/NC(=O)CNC(=O)c2ccc(S(=O)(=O)N3CCOCC3)cc2)c1OC` was 16.1%; that for `CS(=O)(=O)Nc1ccc(C2=NN(S(C)(=O)=O)C(c3cccs3)C2)cc1` (stereo not drawn) was -11%.
On to `O=C(COC(=O)c1ccc(O)cc1)Nc1nccs1`, for which the inhibition was -1.9%.
The same measure for `COc1ccc(C(=O)NC2(C(F)(F)F)NC(=O)N(CCCc3ccccc3)C2=O)c(OC)c1OC` (stereo not drawn): -13%; for `CCCCC1N2CC3([N+](=O)[O-])CN1CC([N+](=O)[O-])(C2)C3(C)C` (stereo not drawn): 3.9%.
The same measure for `Cc1cc(F)ccc1S(=O)(=O)N1CCCOC1CNC(=O)C(=O)NCCC1=CCCCC1` (stereo not drawn): 6.4%.
With `CC(C)=C1C2CCC1C1C(=O)N(NC(=O)c3ccco3)C(=O)C21` (stereo not drawn), the inhibition was 41.2%.
The value for `Cc1csc(NC(=O)CSc2ccc(-c3ccc(F)cc3)nn2)n1` was -3.9%; that for `CN(CC(=O)NCCc1ccccc1)S(=O)(=O)c1cnc[nH]1` was 5.2%; that for `O=S1(=O)CCC(NC(=S)SCc2ccccc2Br)C1` (stereo not drawn) was 23.3%.
As for `CCCCNC(=O)CCn1c(=O)c2ccccc2n(Cc2cc(C)ccc2C)c1=O`, the inhibition was 15.7%.
The value for `NC(=O)C1=C[C@H](c2csc3ccccc23)C[C@H](OCc2ccc(CO)cc2)O1` was -16.7%; that for `S=C(NC1CCCCC1)NN1CCOCC1` was -0.1%.
The same measure for `COc1ccccc1NC(=O)CCSc1nnc(-c2ccc(O)cc2)o1`: 3.5%.
The same measure for `Nc1cccc(CCc2nc3ccccc3[nH]2)c1`: 12%; for `O=[N+]([O-])c1ccc(NCCCO)c(C(F)(F)F)c1`: -0.5%; for `CC(C)c1nc2sc3c(c2c(=O)n1N)CC(C)(C)OC3`: -5%.
On to `O=C(Nc1cccc(C(F)(F)F)c1)c1cnccn1`, for which the inhibition was 5.6%.
The same measure for `COc1ccc(OCCCn2cccc2/C=C2/C(=N)N3OC(C)=CC3=NC2=O)cc1`: 13.7%; for `CCOC12CC(C)(C)CC(C)(CC3=C1C(=O)CC(C)(C)C3)C2` (stereo not drawn): -12.4%.
As for `Cn1c(CCCOc2ccc(Cl)cc2Cl)n[nH]c1=S`, the inhibition was 25.8%.
Turning to `CCCCN(CC)C(=S)Nc1ccc2nc3n(c(=O)c2c1)CCCCC3`, the inhibition is -16.6%.
As to `O=C(CCc1ccccc1)NCCc1cccs1`, the inhibition is 1.2%.
Regarding `O=C(NN1C(=O)C2C3C=CC(O3)C2C1=O)c1ccccc1` (stereo not drawn), the inhibition is -0.3%.
The value for `CN(C(=O)CSc1nnc(-c2c[nH]c3ccccc23)o1)C1CCS(=O)(=O)C1` (stereo not drawn) was -2.2%; that for `CCc1cccc2c(=O)c(C(=O)NCCCOC)c[nH]c12` was -5.7%.
`COc1ccc(CCNC(=O)COC(=O)Cc2cc(OC)c(OC)c(OC)c2)cc1`: the inhibition is -4.1%.
Regarding `O=c1cc(CN2CCN(S(=O)(=O)/C=C/c3ccccc3)CC2)c2ccc(O)cc2o1`, the inhibition is 1.7%.
The same measure for `Cc1cccc(N2CCN(C(=O)/C=C/c3ccco3)CC2)c1C`: 6.3%.
As to `CCCCn1nc(C(=O)OCC(=O)Nc2sccc2C(N)=O)c2ccccc2c1=O`, the inhibition was -0.9%.
The same measure for `COc1ccnc(Oc2ccccc2)n1`: -11%.
With `O=C1CCCC(O)=C1N=Nc1ccc2ncsc2c1`, the inhibition is 6.3%.
As for `O=C(C1=C[C@H](c2ccc(C(F)(F)F)cc2)C[C@H](OCc2ccc(CO)cc2)O1)N1CCN(Cc2ccccc2)CC1`, the inhibition was -12.1%.
Regarding `COC(=O)c1sc(N)c(C(=O)OC)c1COC(=O)CNS(=O)(=O)c1ccc(C)cc1`, the inhibition is 11.4%.
The value for `CN(c1ccccc1)S(=O)(=O)c1cc(C(=O)OCC(=O)N2CCN(C(=O)c3ccco3)CC2)ccc1Cl` was -7.4%; that for `C=CCNC(=S)N1CCN(CCN=Cc2c(C)[nH]n(-c3ccc([N+](=O)[O-])cc3)c2=O)CC1` was -6.4%.
As to `CCC(C)N(C)C1CCN(C(=S)Nc2ccc(OC)cc2)CC1` (stereo not drawn), the inhibition is -6.9%.
The same measure for `CCC(C)NC(=O)Cn1nc(C(F)(F)F)c2c1CCC2` (stereo not drawn): -10.6%; for `CCOc1ccc(-c2n[nH]c(C)c2-c2ccccn2)c(O)c1`: -27.5%; for `O=C(c1cc(Cl)cc(Cl)c1)N1CCC(=O)N(C(COCc2ccccc2)Cc2ccccc2)CC1` (stereo not drawn): -2.4%.
The same measure for `COc1ccc(Cn2c(=O)cc(C)[nH]c2=S)cc1`: 9.8%.
The value for `Cc1ccc(Cl)cc1NC(=O)COC(=O)CC(C)(C)C` was -16%; that for `CCc1ccc(N2CC(O)=C(c3nc4ccccc4c(=O)[nH]3)C2=N)cc1` was -19.9%; that for `CC(C)c1cc(NCc2ccccn2)n2c(nc3ccccc32)c1C#N` was -20.8%.
For the molecule `CC(C)[C@@H]1NC(=O)c2cc([N+](=O)[O-])cc(I)c2NCCC[C@@H](C(=O)NC(CC(=O)O)C(N)=O)NC(=O)[C@H](CO)NC1=O` (stereo partly drawn), the inhibition is 6.3%.
With `Cc1ccc(-c2ccc(/C=N/NC(=O)CN3CCOCC3)o2)cc1[N+](=O)[O-]`, the inhibition was -0.9%.
The value for `C/C(=N\NC(=O)C(N)=O)c1ccc2c(c1)OCCO2` was -4.3%.
The value for `Cc1ccc(NC(=O)c2cccnc2C(=O)Nc2ccc(C)cc2)cc1` was -4.3%; that for `Cc1ccc(CN2CCN(Cc3cccc(C)n3)CC2CCO)cc1` (stereo not drawn) was -23.9%.
Turning to `CCN(CC)c1ccc(C(=O)c2cnc(/N=C/N(C)C)s2)cc1`, the inhibition is 11.8%.
The same measure for `CC(C)CNC(=O)C(=O)Nc1ccc(N(C)C)cc1`: -7.9%; for `O=C(CSc1nnc(-c2ccc([N+](=O)[O-])cc2)o1)Nc1ccccn1`: -24.6%; for `CCO[C@@H]1OC(C(N)=O)=C[C@H](c2ccc(Br)cc2)[C@H]1CCCO`: -2%.
The same measure for `Cn1cccc1C(C#N)c1ccccc1C#N` (stereo not drawn): -10.8%; for `Cc1ccc(NC(=S)N(Cc2ccco2)C(C)c2cccs2)cc1` (stereo not drawn): 34.5%; for `NC1=C([N+](=O)[O-])C(c2ccccc2)C2=C(CCCC2=O)O1` (stereo not drawn): 3.7%.
The value for `COc1ccccc1Oc1ccc(N/C=C2/CCCC2=O)cc1` was 20.1%; that for `CC(=O)Nc1nc(N(C)C)nc(N(C)C)n1` was 4.4%.
Turning to `CC(=O)c1ccc(N=C2SCCCN2C(=O)C2CCCCC2)cc1`, the inhibition is 24.2%.
Take `COc1ccccc1N1CCN(CC(=O)NCCc2ccc(S(N)(=O)=O)cc2)CC1`: the inhibition was -0.9%.
Regarding `Oc1ccc(/C=N/Nc2ccc(C(F)(F)F)cn2)cc1O`, the inhibition is -26.9%.
The value for `COc1ccc(OC)c(C2C3=C(N=c4s/c(=C\c5cccc(O)c5)c(=O)n42)c2ccccc2CC3)c1` (stereo not drawn) was 0.5%; that for `COc1ccc(NC(=O)C(C)SCc2ccccc2)cc1` (stereo not drawn) was -24.1%; that for `CN(c1ccccc1)S(=O)(=O)c1ccc(Cl)c(C(=O)OCC(=O)N2CCOCC2)c1` was 0.4%.
The same measure for `CC(NCc1nc2ccccc2n1C)C12CC3CC(CC(C3)C1)C2` (stereo not drawn): 1%; for `CCN(CC)S(=O)(=O)c1cc([N+](=O)[O-])ccc1N=Nc1c(O)n(C)c2ccccc12`: -5.1%; for `Cc1cccc(CN2CCN(Cc3cnn(-c4ccccc4F)c3)CC2CCO)n1` (stereo not drawn): -15.4%.
The same measure for `O=[N+]([O-])c1ccccc1N/N=C1\CCc2ccccc21`: 14.9%; for `CCc1ccc(C(=O)OCC(=O)Nc2cccc(S(=O)(=O)NC3=NCCCCC3)c2)cc1`: 7.2%.
In the case of `O=C(COC(=O)c1cc(-c2cccs2)nn1-c1ccccc1)Nc1cc([N+](=O)[O-])ccc1Cl`, the inhibition was -4.8%.
The value for `Cc1ccc(C2=NN(C(=O)COc3ncnc4ccccc34)C(c3ccco3)C2)cc1` (stereo not drawn) was -8.2%.
The value for `COC(=O)c1cc(NC(=O)c2cccnc2)ccc1N1CCOCC1` was 0.2%.
The value for `COc1ccc(S(=O)(=O)NC(C)C)cc1C(=O)NC1CCCCC1` was 7.7%; that for `COc1ccccc1NC(=O)C[n+]1ccccc1` was 5.8%.
Consider `Cc1cc(/C=C2/SC(=O)N(CC(=O)N3CCCC3)C2=O)ccc1N1CCOCC1`, for which the inhibition is 2.3%.
The value for `COc1ccc(CCNC(=O)Cn2c(=O)n(CC3CCCO3)c(=O)c3ccccc32)cc1OC` (stereo not drawn) was -3.9%; that for `N#C/C(=C\C1=C(N2CCOCC2)C(=C\c2ccccc2)/CC1)C(=O)Nc1ccccc1F` was 5.9%.
For `CC1CN/C(=C\C(=O)c2ccc(Br)cc2)C(=O)N1` (stereo not drawn), the inhibition was 12.9%.
The value for `COc1ccc(/C=C(\C#N)C(=O)ONC2=NCCCCC2)cc1` was -2%.
Turning to `Cc1ncoc1C(=O)N1CCCC(C(=O)c2ccc3c4c(cccc24)CC3)C1` (stereo not drawn), the inhibition was 8.3%.
With `COC(=O)c1nc(NC(=O)c2ccc(F)cc2)n[nH]1`, the inhibition was 8.8%.
The same measure for `CC1(C)CC(=O)c2cnc3nc4ccccc4n3c2C1`: 7.1%; for `CCOc1c(CNCc2ccc(C(=O)O)cc2)cccc1OC`: -5.7%; for `Cc1cc(C(C)(C)C)cc(S(=O)(=O)Nc2ccc(C(=O)O)cc2)c1C`: -15.7%.
The value for `Cc1c(NC(=O)CSc2nnnn2-c2ccc(C(=O)O)cc2)c(=O)n(-c2ccccc2)n1C` was 6%; that for `CC(C)(C)c1cnnn1-c1ccc([N+](=O)[O-])cc1` was 3.1%; that for `CCCCCCCCCOC1OC(CO)C(O)C(O)C1NC(C)=O` (stereo not drawn) was -0.5%.

In general, inhibition refers to the drop in the measured response relative to a control, in per cent.

Source of the values: PubChem BioAssay AID1019 (Sanford-Burnham Center for Chemical Genomics, 2008).
